These results are taken from ChEMBL document CHEMBL1139334, “Discovery of novel analgesic and anti-inflammatory 3-arylamine-imidazo[1,2-a]pyridine symbiotic prototypes” (Bioorg Med Chem, 2009).

pIC50: −log10 of the molar value. The source made the active and inactive calls. No cut-off for these calls is given here.

Assay [1] deals with Rattus norvegicus. Put plainly: Antiinflammatory activity in Wistar rat assessed as inhibition of carrageenan-induced paw edema at 100 umol/kg, po measured 3 hrs post carrageenan challenge. The assay is classed as functional. Summed up: (§1)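 Fasted Wistar rats of both sexes (150–200 g) were dosed orally with a suspension in 5% arabic gum in saline; controls received vehicle. After 1 h, 1% carrageenan (0.1 ml, […]) was injected subplantarly into the right hind paw and sterile saline into the left. Paw volumes were read by glass plethysmometer 3 h later. Edema is the carrageenan-minus-saline paw volume; results are % inhibition versus vehicle.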
On the technique in general: The carrageenan paw model is a standard test of acute inflammation.

Assay [2] relates to Rattus norvegicus. The assay is described as follows: Antiinflammatory activity in po dosed Wistar rat assessed as inhibition of carrageenan-induced paw edema measured 3 hrs post carrageenan challenge. The assay is classed as functional. Summed up:
as §1

The test system of assay [3] is Rattus norvegicus. The assay is described as follows: Antihyperalgesic activity in Wistar rat assessed as inhibition of capsaicin-induced thermal hyperalgesia at 100 umol/kg, po. The assay is classed as functional, organism-based. The method, boiled down: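 Fasted Wistar rats of both sexes (150–200 g) had basal and acclimatization withdrawal latencies recorded on a 52 °C hot plate. Compound was given orally 1 h before an intraplantar injection of 5% capsaicin in DMSO into the right hind paw. Right hind paw withdrawal latency was timed by chronometer at 2, 5, 10, 30 and 60 min post-challenge.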

Assay [4] deals with Mus musculus. Put plainly: Analgesic activity in Swiss mouse assessed as inhibition of acetic acid-induced abdominal constriction at 100 umol/kg, po administered 1 hr before acetic acid challenge. The assay is classed as functional. To be noted: Abdomen. Summed up: (§2)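 Swiss mice (18–23 g) received compounds orally as a suspension in 5% arabic gum in saline; controls received an equal volume of vehicle. After 1 h, 0.6% acetic acid (0.1 ml/10 g) was given ip. Constrictions were counted for 20 min, starting 10 min after injection. Results are % inhibition versus vehicle; N = 7–10 per group; mean ± SEM; one-way ANOVA with Dunnett test.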

Assay [5] concerns the target T1, Prostaglandin G/H synthase 2 (Homo sapiens, UniProt P35354).
T1 sequence (P35354 whole entry): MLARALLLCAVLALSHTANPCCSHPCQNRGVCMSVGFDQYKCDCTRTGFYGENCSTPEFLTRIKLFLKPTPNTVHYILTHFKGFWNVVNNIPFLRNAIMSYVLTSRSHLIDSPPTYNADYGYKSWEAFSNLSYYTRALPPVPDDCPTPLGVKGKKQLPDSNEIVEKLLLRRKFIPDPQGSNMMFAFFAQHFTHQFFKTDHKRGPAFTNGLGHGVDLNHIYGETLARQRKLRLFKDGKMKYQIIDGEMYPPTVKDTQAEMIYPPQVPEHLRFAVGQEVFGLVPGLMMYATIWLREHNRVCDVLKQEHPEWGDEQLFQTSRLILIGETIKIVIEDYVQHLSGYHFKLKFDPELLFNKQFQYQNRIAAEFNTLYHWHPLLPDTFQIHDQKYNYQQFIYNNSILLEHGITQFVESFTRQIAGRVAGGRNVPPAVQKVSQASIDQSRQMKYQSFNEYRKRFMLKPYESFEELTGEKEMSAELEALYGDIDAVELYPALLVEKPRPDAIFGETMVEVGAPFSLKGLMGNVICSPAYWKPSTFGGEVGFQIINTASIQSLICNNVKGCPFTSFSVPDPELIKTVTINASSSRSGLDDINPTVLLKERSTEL
Put plainly: Inhibition of PGHS2 in human whole blood assessed as inhibition of TXB2 production by radioimmunoassay. The class given is tissue-based.

The subject of assay [6] is Mus musculus. Put plainly: Analgesic activity in po dosed Swiss mouse assessed as inhibition of acetic acid-induced abdominal constriction administered 1 hr before acetic acid challenge. To be noted: Abdomen. The assay is classed as functional. Summed up:
as §2

`c1ccc(Nc2c(-c3ccncc3)nc3ccccn23)cc1`: the inhibition in vivo – broadly, the change of the read-out against control, counted positive when it falls – at 100 µmol/kg in assay [1] came to 49.9%; in assay [4], 13%. The ED50 – broadly, the midpoint of the dose-response relation – in assay [2] worked out at 11.5 µmol/kg. Also, the result in assay [3] was Active.

As for `CS(=O)(=O)c1ccc(Nc2c(-c3ccccn3)nc3ccccn23)cc1`, the figures for the inhibition in vivo at 100 µmol/kg in assay [1] and in assay [4] were 18.5% and 33.7%, respectively. For the same molecule, in assay [3], the outcome was Active.

Regarding `CS(=O)(=O)c1ccc(-c2nc3ccccn3c2Nc2ccccn2)cc1`, the inhibition in vivo at 100 µmol/kg was determined as 17.2% in assay [1] and 22.2% in assay [4]. Besides, the outcome in assay [3] was Active.

On to `c1ccc(Nc2c(-c3ccccc3)nc3ccccn23)cc1`, for which the figures for the inhibition in vivo at 100 µmol/kg in assay [1] and in assay [4] were 63.9% and 10.8%, respectively. For the same molecule, the ED50 in assay [2] came out at 14.5 µmol/kg. In addition, the result in assay [3] was Active.

Consider `c1ccc(Nc2c(-c3ccccn3)nc3ccccn23)cc1`, for which the inhibition in vivo at 100 µmol/kg was 33.4% in assay [1] and -3% in assay [4]. The pIC50 (as a rule, the IC50 on a negative log10 scale, so that one unit is a factor of ten) in assay [5] was 4.73. Further, the outcome in assay [3] was Active.

For `COc1ccc(Nc2c(-c3ccc(S(C)(=O)=O)cc3)nc3ccccn23)cc1`, the ED50 came out at 22.7 µmol/kg in assay [6] and 8.7 µmol/kg in assay [2]. The inhibition in vivo at 100 µmol/kg is 41.7% in assay [1] and 53% in assay [4]. Further, the pIC50 in assay [5] was 5.55. For the same molecule, in assay [3], the result was inactive.

Turning to `Cc1ccc(-c2cc(C(F)(F)F)nn2-c2ccc(S(N)(=O)=O)cc2)cc1` [CELECOXIB], the ED50 stood at 247 µmol/kg in assay [6] and 87.7 µmol/kg in assay [2]. The inhibition in vivo at 100 µmol/kg in assay [1] was 30%; in assay [4] it was 46.1%.

On to `CS(=O)(=O)c1ccc(Nc2c(-c3ccncc3)nc3ccccn23)cc1`, for which the inhibition in vivo at 100 µmol/kg in assay [1] worked out at 1.8%; in assay [4] it was 33.6%. The outcome in assay [3] was Active.

Consider `CS(=O)(=O)c1ccc(-c2nc3ccccn3c2Nc2ccccc2)cc1`, for which the figures for the inhibition in vivo at 100 µmol/kg in assay [1] and in assay [4] were 28.2% and 7.4%, respectively. For the same molecule, the outcome in assay [3] was inactive.
